Data as given in ChEMBL document CHEMBL4513216, “Probing the Open Global Health Chemical Diversity Library for Multistage-Active Starting Points for Next-Generation Antimalarials” (ACS Infect Dis, 2020).

Assay: Toxicity liver stage against HepG2, at 10uM
Format: cell-based
Set-up: test concentration 10 uM, cell line HepG2-A16-CD81EGFP
Conditions: human, HepG2-A16-CD81EGFP cells; read-out: INHIBITION
How it was run: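 Uninfected HepG2-A16-CD81EGFP cells, 3 × 10^3 per well, 1536-well, plated on prespotted compound at 10 μM final, parasite-free screening media added to match infected plates; puromycin 10 μM positive, DMSO 0.5% negative; run in parallel with 48 h PbLuc assay at 37 °C, 5% CO2; viability by CellTiter-Glo luminescence, normalized to controls.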

CC(C)n1cc(CN(C)C[C@@H]2CCCN3CCCC[C@H]23)cn1
cytotoxicity at 10 µM: 0.276%

Cc1cn2c(n1)CCC(NC(=O)CCOc1ccccc1F)C2 (configuration not stated)
cytotoxicity at 10 µM: 5.27%

CCOCC(=O)N1CCC(c2cc3ncccc3c(O)n2)CC1
cytotoxicity at 10 µM: -30.1%

Cc1nc(C)n(CC2CN(CCOCC(F)(F)F)CCO2)n1 (configuration not stated)
cytotoxicity at 10 µM: -1.95%

O=C(Cc1ccc(Cl)s1)Nc1ccc2c(c1)C(=O)NC2=O
cytotoxicity at 10 µM: -7.19%

CCn1cnnc1C1CCN(C(=O)CC(C)n2cccc2)CC1 (configuration not stated)
cytotoxicity at 10 µM: -1.49%

COc1ccc(OC)c(C2CCN(C(=O)C3CCN(C(C)C)CC3)C2)c1 (configuration not stated)
cytotoxicity at 10 µM: -7.49%

O=C(CCc1ccc(F)cc1)NS(=O)(=O)c1ccc2c(c1)OCCCO2
cytotoxicity at 10 µM: 4.4%

OC(CNCCc1nnc2ccccn12)c1ccc2c(c1)OCO2 (configuration not stated)
cytotoxicity at 10 µM: 4.06%

c1ccc(-c2nc(SCc3nnc(C4CC4)o3)n[nH]2)nc1
cytotoxicity at 10 µM: -1.78%

Fc1cccc(O[C@@H]2C[C@H]3CN(Cc4ccncc4)CCN3C2)c1
cytotoxicity at 10 µM: -143%

CC(C)(C)C(=O)N1CC[C@@H]2[C@H](CC1)N(S(C)(=O)=O)CCS2(=O)=O
cytotoxicity at 10 µM: 0.64%

O=C(NCCCN1CCOCC1)c1ccn(-c2ccc3ccccn23)n1
cytotoxicity at 10 µM: 5.17%

CC(NC(=O)NCCNc1ncccn1)c1cccs1 (configuration not stated)
cytotoxicity at 10 µM: -0.447%

COc1cc(CNCCC(N)=O)c2c(c1)CC(C)O2 (configuration not stated)
cytotoxicity at 10 µM: 8.41%

CCOc1ccc(CC(CNC(=O)c2ccc(C)s2)C(N)=O)cc1 (configuration not stated)
cytotoxicity at 10 µM: -3.85%

O=C(CO[C@@H]1CC[C@H]2[C@H]1OCCN2CC1CCOCC1)N1CCCC1
cytotoxicity at 10 µM: -11.6%

COc1ccc(CNCCc2cccc(C(N)=O)c2)cc1C
cytotoxicity at 10 µM: -6.81%

Cn1ccc2c(C(=O)NCCCN3CCOCC3)cccc21
cytotoxicity at 10 µM: -0.452%

CCCOCCN1CCC2(CC1)CC(c1ccccc1)C(=O)N2C (configuration not stated)
cytotoxicity at 10 µM: 38.1%

CN1CCOC(CN(C(=O)CN2CCCC2=O)c2nccs2)C1 (configuration not stated)
cytotoxicity at 10 µM: -7.06%

N#CCc1ccc(OCC(=O)N2CCCC(n3cccn3)C2)cc1 (configuration not stated)
cytotoxicity at 10 µM: -4%

COc1cccc2c1OCC(Cc1cc(C(=O)N3CCCC3)ccn1)C2 (configuration not stated)
cytotoxicity at 10 µM: 5.15%

Cc1cc(C)n(CCCN(C)Cc2cn[nH]c2-c2ccc(F)cc2)n1
cytotoxicity at 10 µM: 2.09%

CC(C)NC(=O)N1CCC2(CC1)CCn1c(C3CC3)cnc12
cytotoxicity at 10 µM: 2.04%

c1cnc(N2CCCC(c3cc4cccnc4[nH]3)C2)nc1 (configuration not stated)
cytotoxicity at 10 µM: -9.42%

CCOCCN1CCN(CC(=O)N2CCCC2)CC1CC (configuration not stated)
cytotoxicity at 10 µM: -2.47%

Cc1[nH]ccc1C(=O)N1C[C@@H]2CC[C@H]1CN(S(=O)(=O)N(C)C)C2
cytotoxicity at 10 µM: 11.8%

O=C(c1ccccn1)N1CCC(c2nccn2Cc2ccncc2)CC1
cytotoxicity at 10 µM: 1.94%

Cc1cccc(C(=O)N2CCN(c3ccccc3F)CC2)n1
cytotoxicity at 10 µM: 1.83%

CCc1ocnc1C(=O)N1CCCC1c1noc(C2CC2)n1 (configuration not stated)
cytotoxicity at 10 µM: -4.45%

O=C1CCCN1Cc1nnc2n1CCN(Cc1ccccn1)CC2
cytotoxicity at 10 µM: -9.87%

CCc1c(C)sc2c1c(N)nc(=O)n2CCN1CCOCC1
cytotoxicity at 10 µM: 1.17%

OCCOc1ccc(NCc2cccc3cn[nH]c23)cn1
cytotoxicity at 10 µM: -4.13%

CC(=O)N1CC[C@H](c2nc3cc(F)ccc3o2)C1
cytotoxicity at 10 µM: 0.835%

CCC(C)NC(=O)c1ccc(CNC(=O)CC(C)(C)C)cc1 (configuration not stated)
cytotoxicity at 10 µM: 10%

Cc1ccc(-c2noc(C3CCN3C(=O)c3cc[nH]n3)n2)s1 (configuration not stated)
cytotoxicity at 10 µM: 8.47%

CCc1nc(-c2ccc(NC(=O)N3CCOCC3)cc2)no1
cytotoxicity at 10 µM: 5.48%

CN(C)c1cc(C(=O)N2CCCC2c2cnn(C)c2)ccn1 (configuration not stated)
cytotoxicity at 10 µM: -1.39%

CCCN1CCN(C(=O)Cn2nc(C(F)(F)F)c(Br)c2C2CC2)CC1
cytotoxicity at 10 µM: 2.2%

N#Cc1ccc(N2CCCN(CC(N)=O)CC2)cc1
cytotoxicity at 10 µM: 3.11%

O=C(C1CC1)N1CCC(c2nc(O)c3c(n2)CN(C2CCCC2)CC3)C1 (configuration not stated)
cytotoxicity at 10 µM: -24.1%

Cc1nc(CN2CCC3(CCCO3)CCC2=O)no1 (configuration not stated)
cytotoxicity at 10 µM: -0.452%

CN(C)C(=O)C1(C)CN(Cc2cn(C)c3ccc(F)cc23)CCO1 (configuration not stated)
cytotoxicity at 10 µM: 4.57%

CN(C)C(=O)CN1CCN(c2cc(N3CCCC3CO)ncn2)CC1 (configuration not stated)
cytotoxicity at 10 µM: -1.49%

CN1CCN(C)C2(CCN(Cc3ccc(C4CCCCO4)o3)CC2)C1 (configuration not stated)
cytotoxicity at 10 µM: 0.0773%

Cc1cccc(CO[C@@H]2CC[C@H]3[C@H]2OCCN3Cc2ccoc2)n1
cytotoxicity at 10 µM: -109%

CCCN(Cc1ccccc1C)C(CC)CO (configuration not stated)
cytotoxicity at 10 µM: -6.08%

c1ccc(CN2CCCn3nnc(CNc4ncccn4)c3C2)nc1
cytotoxicity at 10 µM: -3.29%

COCCN1CCCC2(CCN(c3cc(C)c(C#N)c(C)n3)C2)C1=O (configuration not stated)
cytotoxicity at 10 µM: 2.7%

CCc1ncc2c(n1)CN(c1cc(N3CCN(C)CC3)nc(N)n1)C2
cytotoxicity at 10 µM: 22.8%

Cc1cc(C2CCCN(CC(=O)Nc3nc4c(s3)CCC4)C2)n[nH]1 (configuration not stated)
cytotoxicity at 10 µM: -44.2%

COc1cccc(CN2C[C@H]3CC[C@H]2C3)c1OCCN1CCOCC1
cytotoxicity at 10 µM: 0.101%

O=c1cc(N2CCCC2)cnn1CCc1cccc(F)c1
cytotoxicity at 10 µM: -12.8%

COc1ccc(CNC2CCC(O)CC2)cc1OCCCC#N (configuration not stated)
cytotoxicity at 10 µM: -2.56%

CNS(=O)(=O)Cc1ccc(CNC(=O)c2ccccn2)cc1
cytotoxicity at 10 µM: -0.945%

Cc1nc(CCN(C)C(=O)C2COc3ccccc3C2)no1 (configuration not stated)
cytotoxicity at 10 µM: -19.7%

CN1CCCC(C(=O)N2CCC(Oc3ccc(C#N)cn3)CC2)C1 (configuration not stated)
cytotoxicity at 10 µM: -5.6%

CN(C(=O)c1cccc(C#N)c1)c1nnc(C2CCOC2)s1 (configuration not stated)
cytotoxicity at 10 µM: 5.96%

Cn1cc(-c2cnc(N3CCOCC3)nc2)cc1C(=O)N1CCOCC1
cytotoxicity at 10 µM: 9.8%

Cc1nc(C)n(C2CCCN(C(=O)CCCc3ccccn3)C2)n1 (configuration not stated)
cytotoxicity at 10 µM: -0.586%

Cn1cc(N2C(=O)C[C@@H]3[C@@H]2CCN3C(=O)c2ccco2)cn1
cytotoxicity at 10 µM: -107%

CN(C)c1nc2c(c(=O)[nH]1)CCN(C(=O)c1ccc(=O)[nH]c1)C2
cytotoxicity at 10 µM: 10.2%

O=S(=O)(CCCN1CCCC1Cn1cncn1)c1ccccc1 (configuration not stated)
cytotoxicity at 10 µM: -7.64%

Cc1ccc(CN2CCc3nnc(CN4CCCC4=O)n3CC2)o1
cytotoxicity at 10 µM: -4.28%

Cc1ncsc1C(=O)NC1CCN(Cc2ccc(C(F)(F)F)cc2)CC1
cytotoxicity at 10 µM: 15.5%

O=C(c1cccc(CNS(=O)(=O)c2ccc(F)cc2)c1)N1CCCC1
cytotoxicity at 10 µM: -8.57%

CCOCC(O)CN1CCN(C(=O)c2cc(F)ccc2C)CC1 (configuration not stated)
cytotoxicity at 10 µM: -6.69%

Cc1cc(C)nc(Nc2cccc(C3CCCN(CC4CC4)C3)n2)n1 (configuration not stated)
cytotoxicity at 10 µM: -11.3%

COCCn1ccc(NCc2scnc2C)n1
cytotoxicity at 10 µM: -2.9%

Fc1cc(Oc2ccc(C(F)(F)F)cn2)cc(F)c1CN1CCCC1
cytotoxicity at 10 µM: 24%

c1ccc(CN2CCCC2Cn2cncn2)nc1 (configuration not stated)
cytotoxicity at 10 µM: -10.8%

O=C(Nc1cc(Cl)ccc1Cl)NC1CCN(C2CCOC2)CC1 (configuration not stated)
cytotoxicity at 10 µM: 6.8%

Cc1nc(C)c(C(C)NCc2cnc(N3CCOCC3)nc2)s1 (configuration not stated)
cytotoxicity at 10 µM: -4.76%

O=C1CCCN1Cc1nnc2n1CCCN(Cc1ccco1)C2
cytotoxicity at 10 µM: 3.24%

COc1cccc(Cn2ncnc2CCSC)c1
cytotoxicity at 10 µM: -1.22%

CN(C)C[C@H]1OC[C@@H]2CCN(C(=O)Cc3cccs3)C[C@@H]21
cytotoxicity at 10 µM: 7.13%

CC1CCCCN1c1nc2c(c(=O)[nH]1)CCN(Cc1ccccn1)C2 (configuration not stated)
cytotoxicity at 10 µM: -10.7%

CC(=O)N1CCCCC1c1ncnn1-c1ccc2nc(C)sc2c1 (configuration not stated)
cytotoxicity at 10 µM: -12%

O=C(NCc1ccco1)c1cccc(C(=O)NCc2ccco2)n1
cytotoxicity at 10 µM: 5.7%

COCC1CN(Cc2ccc(C)s2)Cc2nnn(C)c21 (configuration not stated)
cytotoxicity at 10 µM: 5.17%

O=C(NC1CC1)c1cc(Sc2ncccn2)ccn1
cytotoxicity at 10 µM: 0.493%
